Screens as filed in PubChem.
PMI activator – activators of human PMI, primary screen, biochemical, fluorescence intensity, near-Km mannose 6-phosphate; activation factor at 20 µM; 190,000 tested, 0.005% active; purified human PMI, coupled resazurin fluorescence, 20 min; hits give high values; 1 = vehicle control, 0 substrate-free wells; Mannose-6-phosphate isomerase (Homo sapiens), P34949;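 active = activation factor of 2 or more at 20 µM, relative to plate controls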
Target sequence (P34949 whole entry, looked up): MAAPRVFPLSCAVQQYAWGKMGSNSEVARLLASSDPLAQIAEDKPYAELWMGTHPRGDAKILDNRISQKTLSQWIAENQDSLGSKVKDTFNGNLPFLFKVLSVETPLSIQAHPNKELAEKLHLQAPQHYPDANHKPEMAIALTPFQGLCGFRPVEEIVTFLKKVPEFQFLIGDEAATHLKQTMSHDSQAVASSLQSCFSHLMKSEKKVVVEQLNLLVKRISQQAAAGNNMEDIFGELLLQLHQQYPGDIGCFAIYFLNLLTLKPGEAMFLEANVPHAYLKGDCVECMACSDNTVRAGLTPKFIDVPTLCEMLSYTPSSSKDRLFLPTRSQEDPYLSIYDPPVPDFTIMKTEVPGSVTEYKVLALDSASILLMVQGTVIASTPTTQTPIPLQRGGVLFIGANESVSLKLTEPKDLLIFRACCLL
L major viab – Leishmania major promastigote growth inhibition, primary screen | Leishmania major promastigotes, resazurin fluorescence viability | inhibition, % at 10 µM | 200,000 tested, 9% active; in the data active = inhibition above about 50%;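 note: promastigotes grown with compound for 44 hours at 28 °C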
Diaphorase act – compounds boosting diaphorase resazurin reduction – biochemical, uHTS, resorufin fluorescence, counter-screen for diaphorase-coupled primary assays, primary screen. Diaphorase/resazurin coupled assay, 16 min; hits give high values; 1 = vehicle wells, 0 = NADH-free wells. activation factor at 20 µM. 190,000 tested, 0.005% active. AID 1229, 2008;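 active = diaphorase activity raised at least twofold by the compound at 20 µM; inactive = activation factor below 2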
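Material: Clostridium kluyveri diaphorase, purified enzyme; Quantity: enzyme 0.07 U/mL final; Medium: HEPES pH 7.4 buffer with MgCl2 and Tween 20; Dosing: single compound dose of 20 µM, 1% DMSO final; Schedule: 16 min reaction at room temperature; Measured by: red resorufin fluorescence at 544/590 nm excitation/emission.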
WT yeast gro inh – growth inhibition of WT strain, primary screen, mitochondrial fusion inhibitor project, WT and mutant strains, chemical genetic | mitochondrial fusion phenotypic screen | inhibition, % at 10 µM | 190,000 tested, 2.1% active; in the data active = inhibition above about 58%; tested in S. cerevisiae
PMI act satM6P – human PMI activators, high substrate, primary screen, biochemical, fluorescence intensity, near-saturating mannose 6-phosphate; Mannose-6-phosphate isomerase (Homo sapiens), P34949; coupled PMI enzyme assay, resazurin fluorescence, 20 min; hits give high values; 1 = untreated enzyme, 0 = substrate-free blank; activation factor at 20 µM; 190,000 tested, 0.34% active;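 active = activation factor of 2 or more at 20 µM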
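Test system: human PMI in coupled enzyme assay; Input: PMI at 15 ng/mL final; Medium: HEPES buffer, pH 7.4; Schedule: 20 min incubation at room temperature; Technique: resorufin fluorescence at Ex 544/Em 590 nm; Compound: 20 µM single dose; Probe or stimulus: Near-saturating mannose-6-phosphate, 1.0 mM.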
Numbers stand for hits; – = inactive; · = no result shown. Only some compounds are listed: those with a hit (about 10% of all), similar ones and a draw of the others.

SMILES	PMI activator	L major viab	Diaphorase act	WT yeast gro inh	PMI act satM6P
O=C(NCCCN1CCOCC1)C1Cc2c(ccc3ccccc23)O1 (centres undefined)	–	69	–	–	–
Nc1ncnc(Oc2cccc3cccnc23)c1[N+](=O)[O-]	–	96.3	–	–	–
COc1ccc(N2CCc3c(C)nc4c(OC)cc(OC)cc4c32)cc1	–	100	–	–	–
Cc1ccc(N2C(=O)C3CC(c4ccccc4)=C4C5C=CC(C6C(=O)N(c7ccc(C)cc7C)C(=O)C56)C4C3C2=O)c(C)c1 (centres undefined)	–	78	–	·	–
O=C(N/N=C/c1ccc(N2CCOCC2)cc1)c1ccccc1OCCOc1ccccc1	–	61	–	–	–
O=c1c2ccccc2nc(SCc2ccccc2)n1Cc1ccco1	–	–	–	–	–
CC(C)(C)C1CCc2c(sc(NC(=O)c3cccs3)c2C(=O)N2CCCCC2)C1 (centres undefined)	–	–	–	61.7	–
Clc1ccc(-c2cc3ccccc3nc2N2CCOCC2)cc1	–	–	–	–	–
Cc1cccc(NC(=O)CSc2nncn2-c2ccccn2)c1	–	–	–	–	–
CCCC(=O)NC(c1ccccc1Cl)c1c(O)ccc2ccccc12 (centres undefined)	–	100	–	–	–
O=C1CCN(C(=O)c2cccs2)c2ccccc21	–	–	–	–	–
C=CCn1c(O)c(N=Nc2ccccc2C)c2ccccc21	–	–	–	–	2.2
COC(=O)c1ccccc1NC(=O)c1cccc(NC(=O)C(C)C)c1	–	–	–	–	–
Nn1c(SCC(=O)Nc2cc(S(=O)(=O)N3CCOCC3)ccc2Cl)nnc1-c1cccnc1	–	–	–	–	–
c1ccc(CSc2ccc(-c3cccnc3)nn2)nc1	–	–	–	–	–
CCc1nnc(NS(=O)(=O)c2ccc(N/C=C\C(=O)c3ccc4ccccc4c3)cc2)s1	–	54	–	–	–
O=C1C=CC(O)(c2cc(=O)c3c(O)cc(O)cc3o2)C=C1	–	70.0	–	–	–
COc1cc(OC)nc(Oc2cc(/C=N/O)ccc2OC)n1	–	–	–	–	–
O=C(N/N=C/C=C/c1ccccc1)c1cc2c(ccc3ccccc32)o1	–	–	–	–	–
CCOC(=O)CSc1nc2ccccc2c(=O)n1C	–	–	–	–	–
Cc1ccc(NC(=O)CCl)cc1S(=O)(=O)N1CCCCCC1	–	90.7	–	–	–
CC(=O)c1ccc(NC(=O)CSc2ccsc2[N+](=O)[O-])cc1	–	–	–	–	–
Cc1cc(C(=O)CSc2nn3c(=O)c(C(C)(C)C)nnc3s2)c(C)n1C	–	–	–	–	–
COc1cccc(CC2(CO)CCCN(Cc3ccc(CN4CCCCC4)s3)C2)c1 (centres undefined)	–	77	–	–	–
COc1ccc(-c2noc(CSc3nnc(-c4ccncc4)n3-c3ccc(F)cc3)n2)cc1OC	–	72	–	–	–
SMILES	PMI activator	L major viab	Diaphorase act	WT yeast gro inh	PMI act satM6P
CCNC(=S)N1CCn2cccc2C1c1ccc(F)cc1 (centres undefined)	–	–	–	–	–
CCCC(=O)NCc1cc(-c2nn(C)c(=O)c3ccccc23)ccc1OC	–	–	–	–	–
CCn1ccnc1CN(C)Cc1cn(-c2ccc(C)cc2)nc1-c1ccc(F)cc1	–	100.0	–	–	–
COC(=O)Oc1ccc(/C=N/NC(=O)CN(c2ccccc2Cl)S(C)(=O)=O)cc1OC	–	–	–	–	–
COc1ccc(CCN=c2c([N+](=O)[O-])nn(-c3cccc(C)c3)n2O)cc1OC	–	–	–	–	–
COc1ccc2oc3cc(C)[n+]([O-])c(-c4ccc(C)cc4)c3c2c1	–	–	–	–	–
Cc1ccc(CNC(=O)C2(NC(=O)Nc3ccc(C)cc3)CCCCC2)cc1	–	–	–	–	–
Cc1ccc2cc(CN(CCN(C)C)C(=S)Nc3ccccc3)c(=O)[nH]c2c1C	–	–	–	–	–
C=C(C)COc1ccc(-c2ncncc2Oc2ccc(OC)cc2)c(O)c1	–	65.6	–	–	–
COc1ccc(C2NC(=S)NC3=C2CCc2cc(OC)ccc23)cc1 (centres undefined)	–	63	–	–	–
CCOc1ccc(C2CC(c3c(O)c4ccccc4oc3=O)=NN2c2ccccc2)cc1OC (centres undefined)	–	–	–	–	2.6
COc1ccccc1C(=O)O/N=C(\N)c1ccccc1Cl	–	91.5	–	–	–
CCN(Cc1ccccc1)C(=O)C(C)OC(=O)c1cc(S(=O)(=O)Nc2c(C)n(C)n(-c3ccccc3)c2=O)ccc1C (centres undefined)	–	–	–	–	–
NS(=O)(=O)c1ccc(CCNC(=O)C2CCC(Cn3c(=S)[nH]c4ccccc4c3=O)CC2)cc1 (centres undefined)	–	–	–	–	–
C=CCn1c(O)c(N=NC(=O)OC(C)(C)C)c2ccccc21	–	–	–	–	–
Cc1ccc(-c2cc(C(F)F)n3ncc(C(=O)N4CCCc5ccccc54)c3n2)cc1	–	–	–	–	–
CCOCCCN(Cc1cc2cc(C)cc(C)c2[nH]c1=O)C(=O)N(CC)CC	–	58.2	–	–	–
CCN(CC)CCCNC(=O)C1c2ccccc2C(=O)N(CCOC)C1c1ccc(F)cc1 (centres undefined)	–	–	–	–	–
CN(c1ccccc1)S(=O)(=O)c1cccc(C(=O)Nc2ccc3c(c2)CCC3)c1	–	75.2	–	–	–
CCCN(CCC)CC(O)Cn1cc(/C=C/C(=O)c2ccccc2)c2ccccc21 (centres undefined)	–	69	–	–	–
O=C(c1ccc([N+](=O)[O-])cc1)N1CCSC1c1cccc(Cl)c1 (centres undefined)	–	51	–	–	–
O=C1c2ccccc2C(O)(Cc2ccccc2)N1CCCN1CCOCC1 (centres undefined)	–	–	–	–	–
[O-]C1=N/[N+](=C/c2ccc(Cl)cc2)CC1	–	–	–	–	2
O=C(Nc1ccccc1Cl)c1cccc(NS(=O)(=O)c2ccccc2)c1	–	–	–	–	–
CCOC(=O)C1CCN(C(=O)c2c(C)oc3c2C(=O)c2ccccc2C3=O)CC1	–	100	–	–	–
Cc1cc(C)cc(N(CC(=O)Nc2ccccc2C(=O)N2CCOCC2)S(C)(=O)=O)c1	–	–	–	–	–
Cc1ccc(NC(=O)COC(=O)/C=C/c2ccc(Br)o2)cc1S(=O)(=O)N(C)C	–	–	–	–	2.2
